Source: ChEMBL document CHEMBL1126260, “Thromboxane receptor antagonism combined with thromboxane synthase inhibition. 2. Synthesis and biological activity of 8-(benzenesulfonamido)-7-(3-pyridinyl)octaonic acid and related compounds” (J Med Chem, 1992)

What was measured:
Thromboxane-A synthase = target: T1, Thromboxane-A synthase (Homo sapiens, UniProt P24557); assay: Inhibitory activity against human Thromboxane A2 synthase
T1 sequence (P24557 whole entry): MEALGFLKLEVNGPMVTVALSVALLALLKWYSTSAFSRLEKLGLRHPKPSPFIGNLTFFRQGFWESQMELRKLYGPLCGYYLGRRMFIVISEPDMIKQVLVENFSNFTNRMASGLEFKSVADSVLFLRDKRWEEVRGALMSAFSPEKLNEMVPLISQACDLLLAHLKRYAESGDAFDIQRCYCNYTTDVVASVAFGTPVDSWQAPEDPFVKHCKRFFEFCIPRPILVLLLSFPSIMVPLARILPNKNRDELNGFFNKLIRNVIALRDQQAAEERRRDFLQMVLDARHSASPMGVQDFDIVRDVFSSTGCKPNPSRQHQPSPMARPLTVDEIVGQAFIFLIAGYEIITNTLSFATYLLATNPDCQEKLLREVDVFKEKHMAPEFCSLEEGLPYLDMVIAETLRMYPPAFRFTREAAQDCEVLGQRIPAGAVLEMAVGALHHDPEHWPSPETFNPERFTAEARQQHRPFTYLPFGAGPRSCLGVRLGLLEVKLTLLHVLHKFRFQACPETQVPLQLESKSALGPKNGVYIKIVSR
Summary of the method: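 Human platelet microsomal preparation incubated with (14C)arachidonic acid; thromboxane synthase inhibition read as reduced TxB₂ formation; IC50.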

Homo sapiens [1] = organism: Homo sapiens; assay: Inhibitory activity against U-46,619-induced aggregation of washed human platelets.; type: functional
Summary of the method: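 Aspirin-treated, washed human platelets stimulated with U 46619 (stable PGH₂/TxA₂ mimic); aggregation inhibition measured; IC50.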

[2] = Ratio of platelet rich plasma to that of washed platelets
Oryctolagus cuniculus [3] = organism: Oryctolagus cuniculus; assay: Antagonist activity against contraction of rabbit aortic strips; (agonist activity was observed at 10e-5-10e-7M); type: functional, Aorta
Summary of the method: (§1)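 Thoracic aorta segments (~3 cm) from anesthetized male New Zealand rabbits (1.4–2.4 kg), cleaned of fat; 2.0 g preload, 1 h equilibration. Contraction evoked by U 46619 (3 × 10⁻⁹ M) to plateau (20 min), then washed back to baseline. IC50 from a single determination.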

Homo sapiens [4] = organism: Homo sapiens; assay: Antagonist activity against U-46,619-induced aggregation of platelet rich plasma (PRP); type: functional
Summary of the method: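 Human platelet-rich plasma stimulated with U 46619; aggregation inhibition measured; IC50.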

Oryctolagus cuniculus [5] = organism: Oryctolagus cuniculus; assay: Antagonist activity against contraction of rabbit aortic strips; type: functional; conditions: Aorta; summary of the method: as §1

IC50 (Thromboxane-A synthase) [nM] | IC50 (Homo sapiens [1]) [nM] | IC50 (Oryctolagus cuniculus [3]) | IC50 (Homo sapiens [4]) [nM] | IC50 (Oryctolagus cuniculus [5]) [nM] | SMILES | Ratio [2]
> 10000 | > 10000 |  |  |  | CN(CC(CCCCCC(=O)O)c1cccnc1)S(=O)(=O)c1ccc(Cl)cc1 (stereo not drawn) | 
> 10000 | > 10000 |  |  |  | NC(=O)CCCCCC(CNS(=O)(=O)c1ccccc1)c1cccnc1 (stereo not drawn) | 
77 | 80 |  |  |  | O=C(O)CCCCC(CNS(=O)(=O)c1ccc(Cl)cc1)c1cccnc1 (stereo not drawn) | 
> 10000 | > 10000 |  |  |  | COC(=O)CCCCCC(CNS(=O)(=O)c1ccccc1)c1cccnc1 (stereo not drawn) | 
120 | 70 |  |  |  | O=C(O)CCCCCC(CNS(=O)(=O)c1ccc([N+](=O)[O-])cc1)c1cccnc1 (stereo not drawn) | 
940 | 300 |  |  |  | COc1ccc(S(=O)(=O)NCC(CCCCCC(=O)O)c2cccnc2)cc1 (stereo not drawn) | 
240 | 10 | Agonist | 200 |  | Cl.O=C(O)CCCCCCC(CNS(=O)(=O)c1ccc(Cl)cc1)c1cccnc1 (stereo not drawn) | 20
 |  | Agonist | 600 |  | Cl.O=C(O)CCCCCC(CNS(=O)(=O)c1ccc(Cl)cc1)c1cccnc1 (stereo not drawn) | 30
2000 | > 10000 |  |  |  | O=C(O)CCCC(CNS(=O)(=O)c1ccc(Cl)cc1)c1cccnc1 (stereo not drawn) | 
200 | 380 |  |  |  | Cc1ccccc1S(=O)(=O)NCC(CCCCCC(=O)O)c1cccnc1 (stereo not drawn) | 
50 | 200 |  |  |  | Cc1ccc(S(=O)(=O)NCC(CCCCCC(=O)O)c2cccnc2)cc1 (stereo not drawn) | 
> 10000 | > 10000 |  |  |  | O=C(O)CCCCCC(CNS(=O)(=O)c1ccc(C(=O)O)cc1)c1cccnc1 (stereo not drawn) | 
40 | 80 |  | 2500 | 1000 | Cl.O=C(O)CCCCCC(CNS(=O)(=O)c1ccc(Cl)c(Cl)c1)c1cccnc1 (stereo not drawn) | 32
210 | 250 |  | 2100 | 400 | Cl.O=C(O)CCCCCC(CNS(=O)(=O)c1ccccc1)c1cccnc1 (stereo in doubt; 6) | 8.2
> 10000 | 250 |  |  |  | O=C(O)CCCCCC(CNS(=O)(=O)c1ccccc1)c1cccnc1 (stereo in doubt; 25) | 
 | 1500 |  | 4000 |  | O=C(O)COc1ccc(CCNS(=O)(=O)c2ccccc2)cc1 [SULOTROBAN] | 2.6
